The test system of data set [1] is Mus musculus. The data set can be described thus: Anticonvulsant activity in po dosed mouse assessed as inhibition of pentylene-tetrazole-induced convulsion. It counts as functional. In short, it runs like this: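 Antagonism of pentylenetetrazole-induced convulsions in orally dosed mice, used as a measure of tranquilizing activity; ED50 (mg/kg) reported.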
The subject of data set [2] is Mus musculus. The data set can be described thus: Muscle relaxant activity in po dosed mouse assessed as muscle relaxation by rotarod test. The data set is classed as functional. A digest of the protocol:
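Rotarod performance test in mice after oral dosing, used as a measure of muscle relaxant activity; result expressed as ED50 (mg/kg).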
A general note: The rotarod test checks motor coordination on a turning rod.

Data set [3] deals with Mus musculus. The data set can be described thus: Anticonvulsant activity in po dosed mouse by maximal electroshock test. The data set is classed as functional. In short, it runs like this: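 Maximal electroshock test in mice after oral dosing, used as a measure of anticonvulsant activity; ED50 (mg/kg) reported.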
A general note: In the maximal electroshock model the usual endpoint is tonic extension of the hind limbs.

Data set [4] is described as follows: Acute toxicity in po dosed mouse. The data set is classed as organism-based. To be noted: in vivo. In short, it runs like this:
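Mice dosed orally; acute toxicity expressed as LD50 (mg/kg), calculated by the Bliss method.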

Bounds are passed on as bounds.

With `COC1(c2ccccc2)N=CC(=O)Nc2ccc(Cl)cc21` (stereo unspecified), the ED50 – broadly, the dose at which the effect has come halfway, by size or by number of responders – in data set [1] was 1.6 mg/kg; in data set [2], 28.1 mg/kg; in data set [3], > 100 mg/kg. In addition, the LD50 (commonly the dose at which mortality reaches 50%) in data set [4] is > 1000 mg/kg.

As to `N#CC1N=C(c2ccccc2)c2cc([N+](=O)[O-])ccc2NC1=O` (stereo unspecified), the ED50 in data set [1], in data set [2] and in data set [3] was > 100 mg/kg in each case. Also, the LD50 in data set [4] is > 1000 mg/kg.

As for `O=C1Nc2ccc(Cl)cc2C(c2ccccc2)=NC1OCCCl` (stereo unspecified), the 50% effective dose (ED50) was 13 mg/kg in data set [1], > 100 mg/kg in data set [2] and > 100 mg/kg in data set [3]. Moreover, the LD50 in data set [4] is > 1000 mg/kg.

As to `O=C1Nc2ccc([N+](=O)[O-])cc2C(c2ccccc2)=NC1OCCCl` (stereo unspecified), the ED50 was 9.2 mg/kg in data set [1], > 100 mg/kg in data set [2] and > 100 mg/kg in data set [3]. Besides, in data set [4], the LD50 is > 1000 mg/kg.

For the molecule `CN1C(=O)CN=C(c2ccccc2)c2cc(Cl)ccc21` [DIAZEPAM], the ED50 was found to be 1.2 mg/kg in data set [1], 14.4 mg/kg in data set [2] and 62.2 mg/kg in data set [3].

On to `CC(=O)OC1(c2ccccc2)c2cc([N+](=O)[O-])ccc2NC(=O)CN1[N+](=O)[O-]` (stereo unspecified), for which the ED50 in data set [1] was 58 mg/kg; in data set [2], > 100 mg/kg; in data set [3], > 100 mg/kg. Further, the LD50 in data set [4] was > 1000 mg/kg.

Take `COC1(c2ccccc2)c2cc(Cl)ccc2N(C)C(=O)CN1[N+](=O)[O-]` (stereo unspecified): the ED50 in data set [1], in data set [2] and in data set [3] was > 100 mg/kg throughout. The LD50 in data set [4] is > 1000 mg/kg.

Take `COC1(c2ccccc2)N=CC(=O)N(C)c2ccc(Cl)cc21` (stereo unspecified): the ED50 was determined as 0.7 mg/kg in data set [1], 27.5 mg/kg in data set [2] and 53 mg/kg in data set [3]. Also, the LD50 in data set [4] is > 1000 mg/kg.

In the case of `O=C1Nc2ccc([N+](=O)[O-])cc2C(c2ccccc2)=NC1OCCO` (stereo unspecified), the ED50 in data set [1] was 9.2 mg/kg; in data set [2], > 100 mg/kg; in data set [3], > 100 mg/kg. In addition, the LD50 in data set [4] is > 1000 mg/kg.

Regarding `O=C1Nc2ccc(Cl)cc2C(c2ccccc2)=NC1NO` (stereo unspecified), the ED50 in data set [1] was 32 mg/kg; in data set [2] it was > 100 mg/kg; in data set [3], > 100 mg/kg. The LD50 in data set [4] is > 1000 mg/kg.

For `O=C1Nc2ccc(Cl)cc2C(c2ccccc2)=NC1OCCO` (stereo unspecified), the ED50 in data set [1] was 36 mg/kg; in data set [2], > 100 mg/kg; in data set [3], > 100 mg/kg. For the same molecule, in data set [4], the LD50 was > 1000 mg/kg.

Regarding `NC1N=C(c2ccccc2)c2cc(Cl)ccc2NC1=O` (stereo unspecified), the ED50 is 85 mg/kg in data set [1], > 100 mg/kg in data set [2] and > 100 mg/kg in data set [3]. The LD50 in data set [4] is > 1000 mg/kg.

Consider `COC1(c2ccccc2)N=CC(=O)Nc2ccc([N+](=O)[O-])cc21` (stereo unspecified), for which the figures for the ED50 in data set [1], in data set [2] and in data set [3] were 1.4 mg/kg, 19.1 mg/kg and > 100 mg/kg, respectively. Moreover, the LD50 in data set [4] was > 1000 mg/kg.

As for `N#CC1N=C(c2ccccc2)c2cc(Cl)ccc2NC1=O` (stereo unspecified), the ED50 was 14 mg/kg in data set [1], > 100 mg/kg in data set [2] and > 100 mg/kg in data set [3]. The 50% lethal dose (LD50) in data set [4] was > 1000 mg/kg.

`CNC1=NC(c2ccccc2)c2cc([N+](=O)[O-])ccc2N(C)C1=O` (stereo unspecified): the ED50 in data set [1], in data set [2] and in data set [3] was > 100 mg/kg throughout. For the same molecule, in data set [4], the LD50 is > 1000 mg/kg.

`COC1(c2ccccc2)c2cc(Cl)ccc2NC(=O)CN1[N+](=O)[O-]` (stereo unspecified): the ED50 in data set [1], in data set [2] and in data set [3] was > 100 mg/kg throughout. Besides, the LD50 in data set [4] is > 1000 mg/kg.

Consider `COC1(c2ccccc2)c2cc([N+](=O)[O-])ccc2NC(=O)CN1[N+](=O)[O-]` (stereo unspecified), for which the ED50 is 13 mg/kg in data set [1], > 100 mg/kg in data set [2] and > 100 mg/kg in data set [3]. In addition, in data set [4], the LD50 was > 1000 mg/kg.

In the case of `COC1(c2ccccc2)N=CC(=O)N(C)c2ccc([N+](=O)[O-])cc21` (stereo unspecified), the ED50 is 0.7 mg/kg in data set [1], 5.2 mg/kg in data set [2] and 76 mg/kg in data set [3]. The same molecule returned an LD50 in data set [4] of 750 mg/kg.

These data come from ChEMBL document CHEMBL3243953, “5-Aryl-1,5-dihydro-2H-1,4-benzodiazepin-2-one derivatives as antianxiety agents” (J Med Chem, 1977).
